Experimental data published in article PMC5582369 (British Journal of Clinical Pharmacology, 2017).

How the values were obtained:
Na+/H+ exchange = details: healthy volunteers, cited from earlier work
[1] = Cefadroxil plasma pharmacokinetics, phase 1 two-period crossover study; type: in vivo, healthy volunteers (human)
PepT1 = details: in vitro; cited from earlier work
NHE3 = target: T1, NHE3 (Homo sapiens, UniProt P48764); test: Stool frequency and consistency; type: in vivo, healthy volunteers (human); details: mean ± SD over overall tenapanor 15 mg b.i.d. dosing period; day –1: 3.7 ± 1.0
T1 sequence (P48764 26-834): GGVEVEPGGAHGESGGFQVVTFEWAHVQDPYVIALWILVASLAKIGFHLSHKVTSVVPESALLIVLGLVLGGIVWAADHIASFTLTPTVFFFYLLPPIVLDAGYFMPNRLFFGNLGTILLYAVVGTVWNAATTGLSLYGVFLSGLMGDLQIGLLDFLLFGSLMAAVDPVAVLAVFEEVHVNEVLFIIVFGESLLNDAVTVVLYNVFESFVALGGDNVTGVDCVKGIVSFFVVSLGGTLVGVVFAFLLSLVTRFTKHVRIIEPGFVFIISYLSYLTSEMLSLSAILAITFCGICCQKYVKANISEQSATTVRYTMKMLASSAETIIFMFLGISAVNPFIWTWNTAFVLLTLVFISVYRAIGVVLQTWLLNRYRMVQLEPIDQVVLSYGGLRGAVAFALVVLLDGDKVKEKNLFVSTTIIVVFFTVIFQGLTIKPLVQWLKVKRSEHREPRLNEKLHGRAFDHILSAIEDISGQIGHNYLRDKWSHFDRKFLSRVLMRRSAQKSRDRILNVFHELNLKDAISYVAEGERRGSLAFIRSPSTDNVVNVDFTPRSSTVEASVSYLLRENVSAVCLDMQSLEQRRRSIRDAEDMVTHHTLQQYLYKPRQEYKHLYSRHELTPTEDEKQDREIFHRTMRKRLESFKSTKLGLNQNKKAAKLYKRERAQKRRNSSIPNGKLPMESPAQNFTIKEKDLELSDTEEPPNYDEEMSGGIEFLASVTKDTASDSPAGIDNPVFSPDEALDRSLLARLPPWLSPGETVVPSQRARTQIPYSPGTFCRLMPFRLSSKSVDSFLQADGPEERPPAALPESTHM

[2] = Tenapanor plasma concentration; type: in vivo, healthy volunteers (human); details: tenapanor 15 mg b.i.d., day 5
Outline: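 Blood was drawn predose and 1, 2 and 4 h after the day-5 morning dose of the test compound (15 mg twice daily from day 1). Plasma was extracted liquid–liquid with a deuterated internal standard, evaporated under nitrogen and reconstituted. Analysis was by LC-MS/MS, validated over 0.500–100 ng ml–1, with a lower limit of quantitation of 0.5 ng ml–1.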

[3] = Safety and tolerability assessments; type: in vivo, healthy volunteers (human)
Outline: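 Healthy adults (18–50 y, BMI 18–30 kg m–2, 50–100 kg) got the oral test compound 15 mg twice daily for 4 days, then a single 15 mg dose with a 500 mg probe cephalosporin on day 5, 5–10 min before standardized meals. Adverse events were monitored from screening to follow-up, 7–10 days after the last dose. Vital signs, ECGs, physical exams and clinical labs were also collected.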

[4] = whole study, all AEs occurred in the tenapanor treatment period

N=C(N)NC(=O)c1nc(Cl)c(N)nc1N [Amiloride]
Effect on gastrointestinal uptake of amoxicillin (Na+/H+ exchange): decrease the gastrointestinal uptake
Effect on amoxicillin absorption in the gut (Na+/H+ exchange; jejunal perfusion with amiloride and amoxicillin): did not affect amoxicillin absorption

CC1=C(C(=O)O)N2C(=O)[C@@H](NC(=O)[C@H](N)c3ccc(O)cc3)[C@H]2SC1 [Cefadroxil]
t½ (apparent terminal half-life) of cefadroxil ([1]; cefadroxil 500 mg alone, geometric mean (GCV, %), n = 28): 2.0 (11.1) h
Tmax ([1]; human, plasma, oral, 500 mg): 1.5 h
Affinity for PepT1 (PepT1): moderate affinity

CN1Cc2c(Cl)cc(Cl)cc2[C@H](c2cccc(S(=O)(=O)NCCOCCOCCNC(=O)NCCCCNC(=O)NCCOCCOCCNS(=O)(=O)c3cccc([C@@H]4CN(C)Cc5c(Cl)cc(Cl)cc54)c3)c2)C1 [Tenapanor]
BSFS score (stool consistency) (NHE3): 5.4 ± 1.2
Detection of tenapanor in plasma [2]: not detected in plasma
Serious AEs or discontinuations due to AEs ([3]; during the study, 28 volunteers): No serious AEs or discontinuations due to AEs
Tolerability ([3]; tenapanor 15 mg b.i.d., 28 volunteers): generally well tolerated
Abdominal distension (n volunteers) [3, 4]: 4
Abdominal pain (n volunteers) [3, 4]: 4
Abnormal gastrointestinal sounds (n volunteers) [3, 4]: 3
Diarrhoea (n volunteers) [3, 4]: 2
Flatulence (n volunteers) [3, 4]: 2
